Columns and labels:
[1] = biological target: T1, Aurora kinase A (Homo sapiens) (UniProt O14965); test: Inhibition of AURA (unknown origin) at 30 uM by microfluidic mobility shift assay relative to control
T1 sequence (whole entry): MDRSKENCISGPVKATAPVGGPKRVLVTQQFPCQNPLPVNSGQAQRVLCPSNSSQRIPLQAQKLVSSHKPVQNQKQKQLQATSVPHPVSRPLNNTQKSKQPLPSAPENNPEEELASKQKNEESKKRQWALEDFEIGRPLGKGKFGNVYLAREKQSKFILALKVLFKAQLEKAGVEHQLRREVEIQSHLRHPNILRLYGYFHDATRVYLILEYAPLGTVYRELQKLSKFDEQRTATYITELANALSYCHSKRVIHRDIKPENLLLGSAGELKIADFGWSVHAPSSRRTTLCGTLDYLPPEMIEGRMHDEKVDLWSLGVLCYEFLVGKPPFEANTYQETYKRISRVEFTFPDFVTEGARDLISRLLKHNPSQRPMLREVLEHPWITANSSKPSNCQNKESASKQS
In short: (§1)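 Single-point screen in a 24-enzyme kinase panel using a microfluidic assay. Each compound was tested at […] with ATP at roughly the Km for each enzyme. The pan-AGC inhibitor H-89 served as an internal control on every plate.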

[2] = biological target: Mitogen-activated protein kinase 1 (Homo sapiens, UniProt P28482); test: Inhibition of ERK2 (unknown origin) at 30 uM by microfluidic mobility shift assay relative to control; in short: as §1
[3] = biological target: Tyrosine-protein kinase ABL1 (Homo sapiens, UniProt P00519); test: Inhibition of ABL (unknown origin) at 30 uM by microfluidic mobility shift assay relative to control; in short: as §1
[4] = biological target: Tyrosine-protein kinase Fyn (Homo sapiens, UniProt P06241); test: Inhibition of FYN (unknown origin) at 30 uM by microfluidic mobility shift assay relative to control; in short: as §1
[5] = biological target: Mitogen-activated protein kinase 14 (Homo sapiens) (UniProt Q16539); test: Inhibition of p38alpha (unknown origin) at 30 uM by microfluidic mobility shift assay relative to control; in short: as §1
[6] = biological target: Tyrosine-protein kinase Lck (Homo sapiens, UniProt P06239); test: Inhibition of LCK (unknown origin) at 30 uM by microfluidic mobility shift assay relative to control; in short: as §1
[7] = biological target: Mitogen-activated protein kinase 3 (Homo sapiens, UniProt P27361); test: Inhibition of ERK1 (unknown origin) at 30 uM by microfluidic mobility shift assay relative to control; in short: as §1
[8] = biological target: MAP kinase-activated protein kinase 2 (Homo sapiens) (UniProt P49137); test: Inhibition of MK2 (unknown origin) at 30 uM by microfluidic mobility shift assay relative to control; in short: as §1
[9] = biological target: Glycogen synthase kinase-3 beta (Homo sapiens, UniProt P49841); test: Inhibition of GSK3beta (unknown origin) at 30 uM by microfluidic mobility shift assay relative to control; in short: as §1
[10] = biological target: Ribosomal protein S6 kinase alpha-5 (Homo sapiens, UniProt O75582); test: Inhibition of MSK1 (unknown origin) at 30 uM by microfluidic mobility shift assay relative to control; in short: as §1
[11] = biological target: RAC-alpha serine/threonine-protein kinase (Homo sapiens, UniProt P31749); test: Inhibition of AKT1 (unknown origin) at 30 uM by microfluidic mobility shift assay relative to control; in short: as §1
[12] = biological target: T2, Serine/threonine-protein kinase D2 (Homo sapiens) (UniProt Q9BZL6); test: Inhibition of PKD2 (unknown origin) at 30 uM by microfluidic mobility shift assay relative to control; in short: as §1
T2 sequence (whole entry): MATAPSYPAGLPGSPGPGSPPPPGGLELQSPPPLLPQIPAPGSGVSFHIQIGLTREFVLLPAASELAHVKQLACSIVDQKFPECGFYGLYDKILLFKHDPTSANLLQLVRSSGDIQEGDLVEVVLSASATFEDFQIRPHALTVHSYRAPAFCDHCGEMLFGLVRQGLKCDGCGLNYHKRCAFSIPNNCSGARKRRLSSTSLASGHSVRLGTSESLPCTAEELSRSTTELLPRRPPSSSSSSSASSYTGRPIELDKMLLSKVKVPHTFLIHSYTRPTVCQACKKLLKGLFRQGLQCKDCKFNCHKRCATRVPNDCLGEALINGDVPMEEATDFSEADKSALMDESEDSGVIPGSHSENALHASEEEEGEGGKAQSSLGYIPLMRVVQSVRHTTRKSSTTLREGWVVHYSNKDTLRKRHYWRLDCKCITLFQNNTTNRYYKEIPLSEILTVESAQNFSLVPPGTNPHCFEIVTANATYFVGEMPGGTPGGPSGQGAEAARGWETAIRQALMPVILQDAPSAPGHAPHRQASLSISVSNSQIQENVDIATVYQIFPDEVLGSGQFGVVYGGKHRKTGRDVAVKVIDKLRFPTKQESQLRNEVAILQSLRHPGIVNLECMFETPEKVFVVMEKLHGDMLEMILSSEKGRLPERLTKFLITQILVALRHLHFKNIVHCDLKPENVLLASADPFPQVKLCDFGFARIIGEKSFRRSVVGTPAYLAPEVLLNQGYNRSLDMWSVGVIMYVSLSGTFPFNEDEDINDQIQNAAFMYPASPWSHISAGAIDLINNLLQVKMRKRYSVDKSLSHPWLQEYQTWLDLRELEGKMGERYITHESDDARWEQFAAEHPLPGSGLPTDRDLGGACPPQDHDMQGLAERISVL

[13] = biological target: T3, MAP kinase-activated protein kinase 5 (Homo sapiens) (UniProt Q8IW41); test: Inhibition of MAPKAPK5 (unknown origin) at 30 uM by microfluidic mobility shift assay relative to control; in short: as §1
T3 sequence (whole entry): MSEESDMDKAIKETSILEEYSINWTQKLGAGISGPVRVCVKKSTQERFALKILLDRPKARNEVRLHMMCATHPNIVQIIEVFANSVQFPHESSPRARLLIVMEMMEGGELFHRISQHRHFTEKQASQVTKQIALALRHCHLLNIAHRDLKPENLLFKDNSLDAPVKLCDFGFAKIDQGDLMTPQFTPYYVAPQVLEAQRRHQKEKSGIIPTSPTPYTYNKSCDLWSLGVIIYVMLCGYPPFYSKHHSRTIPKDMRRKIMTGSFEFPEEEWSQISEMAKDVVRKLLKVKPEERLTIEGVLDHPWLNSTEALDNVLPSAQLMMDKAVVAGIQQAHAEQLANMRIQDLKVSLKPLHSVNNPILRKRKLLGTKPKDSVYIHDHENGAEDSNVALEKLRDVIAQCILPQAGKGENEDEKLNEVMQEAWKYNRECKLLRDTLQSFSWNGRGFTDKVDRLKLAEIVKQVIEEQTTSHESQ

[14] = biological target: Ribosomal protein S6 kinase alpha-1 (Homo sapiens, UniProt Q15418); test: Inhibition of RSK1 (unknown origin) at 30 uM by microfluidic mobility shift assay relative to control; in short: as §1
[15] = biological target: Insulin receptor (Homo sapiens) (UniProt P06213); test: Inhibition of INSR (unknown origin) at 30 uM by microfluidic mobility shift assay relative to control; in short: as §1
[16] = biological target: RAC-beta serine/threonine-protein kinase (Homo sapiens, UniProt P31751); test: Inhibition of AKT2 (unknown origin) at 30 uM by microfluidic mobility shift assay relative to control; in short: as §1
Chain of RAC-beta serine/threonine-protein kinase (P31751 whole entry): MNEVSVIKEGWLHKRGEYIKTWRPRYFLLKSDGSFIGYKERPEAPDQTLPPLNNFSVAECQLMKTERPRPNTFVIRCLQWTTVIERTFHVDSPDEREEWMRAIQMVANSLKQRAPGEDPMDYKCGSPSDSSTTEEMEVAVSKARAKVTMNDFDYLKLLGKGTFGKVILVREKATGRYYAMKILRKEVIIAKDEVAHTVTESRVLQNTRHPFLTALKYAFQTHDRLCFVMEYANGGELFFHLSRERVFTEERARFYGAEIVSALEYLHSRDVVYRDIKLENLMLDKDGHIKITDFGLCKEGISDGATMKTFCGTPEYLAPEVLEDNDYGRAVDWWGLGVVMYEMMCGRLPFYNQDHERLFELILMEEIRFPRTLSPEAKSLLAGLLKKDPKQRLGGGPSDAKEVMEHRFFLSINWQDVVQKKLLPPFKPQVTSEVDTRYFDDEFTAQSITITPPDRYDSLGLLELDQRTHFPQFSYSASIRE

Chain of MAP kinase-activated protein kinase 2 (Homo sapiens) (P49137 whole entry, looked up): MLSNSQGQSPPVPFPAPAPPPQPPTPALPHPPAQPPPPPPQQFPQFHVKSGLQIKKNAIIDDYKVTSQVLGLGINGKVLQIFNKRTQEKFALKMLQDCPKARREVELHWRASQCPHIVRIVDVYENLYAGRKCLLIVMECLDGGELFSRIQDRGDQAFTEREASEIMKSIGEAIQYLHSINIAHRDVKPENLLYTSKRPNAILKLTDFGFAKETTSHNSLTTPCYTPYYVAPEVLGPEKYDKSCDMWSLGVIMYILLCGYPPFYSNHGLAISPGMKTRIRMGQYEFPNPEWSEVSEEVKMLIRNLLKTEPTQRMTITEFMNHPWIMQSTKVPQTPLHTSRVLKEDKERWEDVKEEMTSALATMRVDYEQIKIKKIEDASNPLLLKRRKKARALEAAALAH
Chain of Tyrosine-protein kinase Lck (P06239 2-509 limits assumed): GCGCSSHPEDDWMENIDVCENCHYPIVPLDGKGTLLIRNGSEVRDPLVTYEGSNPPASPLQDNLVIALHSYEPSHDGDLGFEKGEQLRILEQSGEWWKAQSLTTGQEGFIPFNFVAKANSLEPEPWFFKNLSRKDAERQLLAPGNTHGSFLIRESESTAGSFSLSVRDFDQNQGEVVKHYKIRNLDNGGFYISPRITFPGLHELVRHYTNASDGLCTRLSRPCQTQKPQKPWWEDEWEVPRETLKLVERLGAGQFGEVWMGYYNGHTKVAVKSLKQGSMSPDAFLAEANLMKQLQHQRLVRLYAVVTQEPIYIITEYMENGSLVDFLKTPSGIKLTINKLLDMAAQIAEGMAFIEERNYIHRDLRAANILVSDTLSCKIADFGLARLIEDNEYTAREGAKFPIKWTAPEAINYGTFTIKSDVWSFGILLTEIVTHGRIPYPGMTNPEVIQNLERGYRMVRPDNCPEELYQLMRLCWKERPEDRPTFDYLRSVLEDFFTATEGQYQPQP
Chain of Tyrosine-protein kinase Fyn (P06241 2-537 limits assumed): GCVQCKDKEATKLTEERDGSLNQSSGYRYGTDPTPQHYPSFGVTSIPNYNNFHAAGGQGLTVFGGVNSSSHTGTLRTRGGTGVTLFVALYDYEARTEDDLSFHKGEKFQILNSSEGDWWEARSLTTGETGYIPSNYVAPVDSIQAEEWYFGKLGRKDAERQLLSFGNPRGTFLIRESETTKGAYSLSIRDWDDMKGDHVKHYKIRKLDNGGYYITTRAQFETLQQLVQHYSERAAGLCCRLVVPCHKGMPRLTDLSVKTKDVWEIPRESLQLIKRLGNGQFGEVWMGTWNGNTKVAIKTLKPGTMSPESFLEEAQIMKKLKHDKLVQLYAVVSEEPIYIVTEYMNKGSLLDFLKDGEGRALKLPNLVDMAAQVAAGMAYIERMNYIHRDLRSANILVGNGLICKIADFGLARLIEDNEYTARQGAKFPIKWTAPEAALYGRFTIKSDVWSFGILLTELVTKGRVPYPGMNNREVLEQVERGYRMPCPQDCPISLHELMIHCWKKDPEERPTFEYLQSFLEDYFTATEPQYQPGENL
Chain of Insulin receptor (Homo sapiens) (P06213 28-758 limits assumed): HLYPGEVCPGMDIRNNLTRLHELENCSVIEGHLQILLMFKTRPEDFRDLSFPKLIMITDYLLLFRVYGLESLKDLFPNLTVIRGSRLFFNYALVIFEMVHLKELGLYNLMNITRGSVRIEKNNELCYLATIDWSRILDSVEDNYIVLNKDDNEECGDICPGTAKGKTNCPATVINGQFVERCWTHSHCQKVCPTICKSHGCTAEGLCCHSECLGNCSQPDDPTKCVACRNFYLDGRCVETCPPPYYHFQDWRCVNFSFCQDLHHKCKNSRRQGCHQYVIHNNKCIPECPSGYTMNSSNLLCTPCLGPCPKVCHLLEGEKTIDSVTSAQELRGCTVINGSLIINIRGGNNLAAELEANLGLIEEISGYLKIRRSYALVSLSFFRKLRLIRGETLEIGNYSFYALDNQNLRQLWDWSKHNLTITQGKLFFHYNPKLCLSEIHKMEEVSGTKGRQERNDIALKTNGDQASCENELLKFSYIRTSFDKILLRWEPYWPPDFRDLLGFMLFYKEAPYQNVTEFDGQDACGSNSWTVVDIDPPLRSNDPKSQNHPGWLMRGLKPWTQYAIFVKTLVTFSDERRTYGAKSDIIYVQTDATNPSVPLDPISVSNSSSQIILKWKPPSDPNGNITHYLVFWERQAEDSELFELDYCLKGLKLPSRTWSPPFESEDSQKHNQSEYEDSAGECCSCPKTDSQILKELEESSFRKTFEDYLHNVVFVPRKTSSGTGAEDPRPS
Chain of Insulin receptor (Homo sapiens) (P06213 763-1382 limits assumed): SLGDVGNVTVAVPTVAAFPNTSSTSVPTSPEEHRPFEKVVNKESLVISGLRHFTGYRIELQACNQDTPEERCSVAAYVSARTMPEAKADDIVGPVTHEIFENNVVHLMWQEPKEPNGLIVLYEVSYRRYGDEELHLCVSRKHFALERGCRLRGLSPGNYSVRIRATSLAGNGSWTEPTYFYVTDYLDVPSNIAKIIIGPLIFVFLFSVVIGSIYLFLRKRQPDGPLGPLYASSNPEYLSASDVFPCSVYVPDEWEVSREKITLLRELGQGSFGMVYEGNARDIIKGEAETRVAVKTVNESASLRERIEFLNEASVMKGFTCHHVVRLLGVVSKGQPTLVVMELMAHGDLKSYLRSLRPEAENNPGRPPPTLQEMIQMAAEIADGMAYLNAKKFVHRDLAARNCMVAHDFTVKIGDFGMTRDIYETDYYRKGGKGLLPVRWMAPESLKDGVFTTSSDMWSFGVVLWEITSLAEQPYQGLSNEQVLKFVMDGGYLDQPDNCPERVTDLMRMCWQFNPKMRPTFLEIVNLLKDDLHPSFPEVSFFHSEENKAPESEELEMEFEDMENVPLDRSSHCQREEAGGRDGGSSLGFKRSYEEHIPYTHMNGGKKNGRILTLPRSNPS
Chain of Mitogen-activated protein kinase 14 (Homo sapiens) (Q16539 whole entry): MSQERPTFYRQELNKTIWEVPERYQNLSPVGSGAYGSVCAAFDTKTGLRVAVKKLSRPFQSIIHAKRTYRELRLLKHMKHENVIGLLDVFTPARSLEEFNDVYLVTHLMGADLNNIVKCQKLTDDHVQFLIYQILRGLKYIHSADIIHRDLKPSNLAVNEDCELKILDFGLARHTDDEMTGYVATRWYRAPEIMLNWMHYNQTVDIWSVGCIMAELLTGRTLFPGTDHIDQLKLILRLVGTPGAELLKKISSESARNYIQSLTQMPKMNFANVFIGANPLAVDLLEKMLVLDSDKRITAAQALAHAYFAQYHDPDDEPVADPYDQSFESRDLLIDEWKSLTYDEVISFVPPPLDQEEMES
Chain of Mitogen-activated protein kinase 1 (P28482 whole entry): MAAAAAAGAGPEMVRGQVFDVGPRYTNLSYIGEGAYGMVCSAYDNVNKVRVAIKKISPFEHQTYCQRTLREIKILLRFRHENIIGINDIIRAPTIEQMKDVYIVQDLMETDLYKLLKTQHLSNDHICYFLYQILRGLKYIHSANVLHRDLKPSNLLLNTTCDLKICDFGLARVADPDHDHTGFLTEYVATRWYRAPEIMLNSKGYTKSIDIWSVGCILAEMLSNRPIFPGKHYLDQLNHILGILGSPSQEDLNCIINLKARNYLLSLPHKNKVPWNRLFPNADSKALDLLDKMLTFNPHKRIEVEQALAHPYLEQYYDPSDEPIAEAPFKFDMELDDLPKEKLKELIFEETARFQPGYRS
Chain of Ribosomal protein S6 kinase alpha-5 (O75582 whole entry, looked up): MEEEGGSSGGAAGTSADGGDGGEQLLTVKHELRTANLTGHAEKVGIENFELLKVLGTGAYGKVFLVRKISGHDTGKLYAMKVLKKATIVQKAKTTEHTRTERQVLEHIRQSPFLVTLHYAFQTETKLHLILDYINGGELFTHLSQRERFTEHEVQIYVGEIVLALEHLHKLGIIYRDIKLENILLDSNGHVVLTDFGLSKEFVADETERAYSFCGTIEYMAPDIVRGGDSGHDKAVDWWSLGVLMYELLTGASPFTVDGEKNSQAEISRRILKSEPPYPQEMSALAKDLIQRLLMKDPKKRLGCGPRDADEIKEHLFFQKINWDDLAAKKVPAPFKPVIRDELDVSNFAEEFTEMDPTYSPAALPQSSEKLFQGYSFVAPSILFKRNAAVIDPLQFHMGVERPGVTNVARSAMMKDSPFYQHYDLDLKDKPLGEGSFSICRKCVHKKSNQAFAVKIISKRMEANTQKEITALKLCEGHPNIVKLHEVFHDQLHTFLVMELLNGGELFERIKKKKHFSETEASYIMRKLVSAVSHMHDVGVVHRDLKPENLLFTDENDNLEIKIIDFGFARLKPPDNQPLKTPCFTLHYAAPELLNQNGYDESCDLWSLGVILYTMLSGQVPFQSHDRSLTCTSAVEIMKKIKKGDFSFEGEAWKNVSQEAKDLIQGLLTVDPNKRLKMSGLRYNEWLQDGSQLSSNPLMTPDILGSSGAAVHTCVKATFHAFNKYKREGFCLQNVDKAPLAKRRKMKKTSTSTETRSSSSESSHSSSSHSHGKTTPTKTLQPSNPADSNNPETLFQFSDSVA

| SMILES | inhibition [1] [%] | inhibition [2] [%] | inhibition [3] [%] | inhibition [4] [%] | inhibition [5] [%] | inhibition [6] [%] | inhibition [7] [%] | inhibition [8] [%] | inhibition [9] [%] | inhibition [10] [%] | inhibition [11] [%] | inhibition [12] [%] | inhibition [13] [%] | inhibition [14] [%] | inhibition [15] [%] | inhibition [16] [%] |
| --- | --- | --- | --- | --- | --- | --- | --- | --- | --- | --- | --- | --- | --- | --- | --- | --- |
| NC1(Cc2ccccc2)CCN(S(=O)(=O)c2cccc3cnccc23)CC1 | 43 | 17 | 7 | 5 | 10 | 15 | 10 | 0 | 19 | 58 | 15 | 16 | 0 | 42 | 4 | 13 |
| O=S(=O)(c1cccc2cnccc12)N1CCC2(CCCCN2)CC1 | 71 | 9 | 12 | 9 | 7 | 15 | 0 | 14 | 28 | 76 | 27 | 24 | 25 | 66 | 3 | 10 |
| O=S(=O)(c1cccc2cnccc12)N1CCC2(CCCN2)CC1 | 43 | 7 | 9 | 5 | 0 | 6 | 6 | 27 | 20 | 85 | 28 | 81 | 15 | 82 | 0 | 11 |
| c1nc(N2CCC3(CCCN3)CC2)c2nc[nH]c2n1 | 55 | 50 | 26 | 31 | 2 | 21 | 53 | 48 | 19 | 95 | 91 | 82 | 29 | 72 | 2 | 72 |
| c1nc(N2CCC3(CCNC3)CC2)c2nc[nH]c2n1 | 59 | 38 | 80 | 84 | 3 | 86 | 39 | 66 | 39 | 94 | 94 | 80 | 41 | 77 | 6 | 70 |
| c1nc(N2CCCC23CCNCC3)c2nc[nH]c2n1 | 18 | 10 | 8 | 14 | 5 | 9 | 13 | 17 | 43 | 13 | 12 | 8 | 8 | 13 | 9 | 0 |
| c1nc(N2CCCC3(CCCNC3)C2)c2nc[nH]c2n1 (stereo not drawn) | 34 | 15 | 5 | 8 | 5 | 7 | 19 | 11 | 15 | 71 | 77 | 7 | 8 | 39 | 4 | 37 |
| c1nc(N2CCCC3(CCNCC3)C2)c2nc[nH]c2n1 | 70 | 28 | 32 | 33 | 2 | 15 | 16 | 19 | 32 | 89 | 85 | 55 | 3 | 71 | 3 | 26 |

Source: ChEMBL document CHEMBL2417369, “Synthesis and evaluation of heteroaryl substituted diazaspirocycles as scaffolds to probe the ATP-binding site of protein kinases” (Bioorg Med Chem, 2013)
